The text below walks through data of paper PMC8760168 (Current drug metabolism, 2021).

The nature of data set [1]: Imaging mass spectrometry of lung after oral administration. It is filed as in vivo, Swiss Webster mice. Particulars: 25 mg/kg oral, lungs harvested after 1 h, 50 μm resolution. A digest of the protocol: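 Female Swiss Webster mice dosed orally. Lungs excised, frozen briefly on dry-ice vapour, stored at −80°C, then equilibrated to −20°C for 30 min. 20-micron cryosections thaw-mounted, rinsed with 0.1% TFA and dried 1 h. 2,5-Dihydroxyacetophenone matrix (50 mg/mL) sprayed in layers. MALDI-TOF/TOF in reflectron MS/MS mode, transitions m/z 416>372 and 416>331.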

The nature of data set [2]: Phase II stability assay, glucuronidation, mouse liver S9. It is filed as in vitro ADME. The method in brief:
(§1)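 Glucuronidation: test compound 10 μM in phosphate buffer pH 7.4 with UDP-glucuronic acid, saccharic-1,4-lactone, MgCl2 and alamethicin, 37°C. Started with human or mouse liver S9 (0.5 mg/mL protein). Short assay sampled 0–120 min; long assay (mouse) sampled 1–24 h. Quenched in acetonitrile with internal standard, then LC-MS/MS. t1/2 from ln area ratio. Long assay: first-order k from glucuronide area ratio. Two independent assays, triplicate.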

The conditions of data set [3]: repeated high dose exposure in rodents; cited from earlier work.
Data set [4] in a line: Phase II stability assay, glucosidation, mouse liver S9. Particulars: mouse liver S9, UDP-Glc. It is filed as in vitro ADME. The method in brief:
(§2)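 Glucosidation: test compound 10 μM in phosphate buffer pH 7.4 with UDP-glucose, gluco-1,5-lactone, MgCl2 and alamethicin, 37°C. Started with mouse liver or kidney S9 (0.5 mg/mL protein). Sampled 0–120 min; long assay (kidney) sampled 1–24 h. Quenched in acetonitrile with internal standard, then LC-MS/MS. t1/2 from ln area ratio. Long assay: first-order k from glucoside area ratio. Two independent assays, triplicate.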

A short description of data set [5]: Phase I microsomal stability assay, dog liver microsomes. Particulars: NADPH, 10 μM, 0.5 mg/mL protein, two hours. It is filed as in vitro ADME. The method in brief: (§3)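 Test compound at 10 μM in phosphate buffer pH 7.4 with NADPH regenerating system, preincubated 5 min at 37°C. Started with dog, mouse or rat liver microsomes or human liver fraction (0.5 mg/mL protein).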
In general terms: Liver microsomes are vesicles of endoplasmic reticulum, rich in cytochrome P450 enzymes.

Data set [6] in a line: Pharmacokinetic studies in mice. It is filed as in vivo, Swiss Webster mice. The method in brief:
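Six-week-old female mice given 25 mg/kg by gavage (2% PEG in 2% aqueous HPMC), 25 mg/kg IP (50% propylene glycol/50% PBS pH 7.2) or 1 mg/kg tail vein (PBS pH 7.2). Blood, lung and non-perfused brain taken at 10–1,440 min, n = 4 (oral, IP) or 8 (IV). Methanol extraction with internal standard, then LC-MS/MS. Two-compartment model; half-lives from elimination rates.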

The conditions of data set [7]: neutral pH; cited from earlier work.
The nature of data set [8]: Phase I microsomal stability assay, human liver fraction. It is filed as in vitro ADME. Particulars: NADPH, 10 μM, 0.5 mg/mL protein, two hours. A digest of the protocol: as §3
A short description of data set [9]: Phase I microsomal stability assay, mouse liver microsomes. It is filed as in vitro ADME. Particulars: NADPH, 10 μM, 0.5 mg/mL protein, two hours. The method in brief:
as §3

Data set [10] can be described thus: Phase II stability assay, glucosidation, mouse kidney S9. It is filed as in vitro ADME. Particulars: mouse kidney S9, UDP-Glc. A digest of the protocol:
as §2

The nature of data set [11]: Phase II stability assay, glucuronidation, human liver S9. It is filed as in vitro ADME. Particulars: human liver S9, UDP-GlcUA, alamethicin, saccharolactone, 10 μM. The method in brief: as §1
The nature of data set [12]: Phase I microsomal stability assay, rat liver microsomes. It is filed as in vitro ADME. Particulars: NADPH, 10 μM, 0.5 mg/mL protein, two hours. The method in brief: as §3
Data set [13] has as its target GABAA receptors. As to conditions: read-out: receptor affinity (EC50); no reference given; cited from earlier work.
Data set [14] has as its target CYP3A4 (Homo sapiens, UniProt P08684). As to the kind of experiment: CYP3A4 inhibition assay. Particulars: recombinant CYP3A4, fluorescent substrate.
Data set [15] is described as follows: Quantification of MIDD0301 and MIDD0301 metabolites in urine and feces. It is filed as in vivo, Swiss Webster mice. Particulars: for Feces & Urine (%) 0-48 hours / Feces (%) 0-24 hours / Feces (%) 24-48 hours / Urine (%) 0-24 hours / Urine (%) 24-48 hours: % of moles of MIDD0301 administered. The method in brief: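 Seven-week-old female mice housed singly in metabolic cages; n = 3 per route. Dosing: oral 750 μg, IP 750 μg (50% propylene glycol/PBS) or IV 250 μg (PBS). Urine and feces collected at 0–24 and 24–48 h and stored at −20°C. Extracted with internal standards, ultrafiltered, then C18 LC-MS/MS with positive MRM against synthesized-standard calibration curves. Reported as % of moles administered.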

The conditions of data set [16]: cited from earlier work.
For data set [17] the following is noted: four hours; cited from earlier work.

Where “and” joins values, the source holds several entries; their conditions need not be identical. Identical values can stand only once.

Sequence of CYP3A4 (P08684 whole entry): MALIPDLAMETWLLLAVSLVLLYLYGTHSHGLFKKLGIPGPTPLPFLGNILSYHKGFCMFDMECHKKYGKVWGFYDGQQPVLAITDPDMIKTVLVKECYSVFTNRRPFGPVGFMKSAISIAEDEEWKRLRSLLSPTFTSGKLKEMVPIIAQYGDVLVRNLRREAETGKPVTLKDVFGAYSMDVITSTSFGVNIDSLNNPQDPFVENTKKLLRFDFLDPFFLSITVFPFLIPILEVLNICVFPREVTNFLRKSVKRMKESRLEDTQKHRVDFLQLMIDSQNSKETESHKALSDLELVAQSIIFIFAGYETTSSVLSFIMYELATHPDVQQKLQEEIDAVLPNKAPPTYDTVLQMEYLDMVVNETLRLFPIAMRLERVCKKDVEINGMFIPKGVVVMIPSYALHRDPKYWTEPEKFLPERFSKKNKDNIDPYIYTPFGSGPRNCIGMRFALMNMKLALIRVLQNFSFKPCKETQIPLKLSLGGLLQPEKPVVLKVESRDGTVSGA

As usually defined, the EC50 is the concentration at which the effect is half-maximal. In general, bioavailability refers to the share of a dose that reaches the circulation, judged against a reference dose that is usually intravenous. For `C[C@H]1N=C(c2ccccc2F)c2cc(Br)ccc2-n2cnc(C(=O)O)c21` [MIDD0301], the “spatial distribution in mouse lung (IMS)” value in data set [1] is recorded as “uniform distribution”. The “half-life, conversion to glucuronide” value in [2] (mouse liver S9, UDP-GlcUA, alamethicin, saccharolactone, 10 μM) was found to be 2.38 h; in data set [11] it was 4 h. Moreover, in data set [2] (mouse liver S9, monitored for 8 h), the “reaction rate, formation of MIDD0301 glucuronide (first order kinetics)” value is 0.0042 min⁻¹. In data set [3], the adverse effects entry is listed as “did not cause any adverse effects”. Also, in data set [4], the “conversion of MIDD0301 (glucosidation)” value was “did not observe conversion”. Further, the “metabolic conversion of MIDD0301” value in data set [5], in data set [8], in data set [9] and in data set [12] was “not observed” in each case. This compound registered a half-lives in data set [6] (1 mg/kg IV tail vein injection, blood, lung, brain) of 1 to 2 h. Moreover, the “tolerability of tail vein injection” value in [6] (1 mg/kg IV, aqueous solution) is reported as “well-tolerated without signs of irritation”. For the same compound, the signs of toxicity entry in data set [6] (25 mg/kg IP, throughout the study) is recorded as “no signs of toxicity”. For the same compound, the “blood concentration after 24 h” value in data set [6] (25 mg/kg oral) is given as 12 nM. In addition, the “brain concentration after 24 h” value in [6] (25 mg/kg oral) is on record as “less than 3 nM”. Further, the “lung concentration after 24 h” value in data set [6] (25 mg/kg oral) is “less than 3 nM”. The tmax in data set [6] (25 mg/kg oral gavage) stood at 0.333 h. Also, the “brain concentration as % of the corresponding blood concentrations” value in [6] (25 mg/kg oral, non-perfused brains) is “less than 7%”. Besides, the “half-lives for blood and lung” value in data set [6] (25 mg/kg oral, based on calculated elimination rates, two compartment model) is 4 to 5 h. Besides, the “drug half-life in blood, lung, and brain” value in data set [6] (IP administration) and in data set [6] (oral administration) was 4 to 6 h in each case. Also, the aqueous solubility result in data set [7] was “high”. The “reaction rate, formation of MIDD0301 glucoside” value in [10] was found to be 0.0038 min⁻¹. Further, the “half-life, glucosidation” value in data set [10] (10 μM) was 4.93 h. Further, the EC50 in [13] is 72 nM. In addition, in data set [14] (10 μM), the “% inhibition of CYP3A4 activity” value is listed as “less than 1%”. Besides, the “Feces & Urine (%) 0-48 hours” value in [15] (IP, 750 μg) was 43.9 ± 6.24%; in data set [15] (IV, 250 μg) it was 32% and 32.0 ± 3.7%; in data set [15] (oral, 750 μg), 55.1% and 55.1 ± 5.7%. Further, the “Feces (%) 0-24 hours” value in [15] (IP, 750 μg) is 43.2% and 43.2 ± 5.9%; in data set [15] (IV, 250 μg), 30.4% and 30.4 ± 3.4%; in [15] (oral, 750 μg) it was 54.3% and 54.3 ± 5.2%. For the same compound, the “Feces (%) 24-48 hours” value in data set [15] (IP, 750 μg) is 0.3 ± 0.1%; in data set [15] (IV, 250 μg) it was 1.2 ± 0.2%; in [15] (oral, 750 μg), 0.7% and 0.7 ± 0.4%. Besides, the “Urine (%) 0-24 hours” value in data set [15] (IP, 750 μg) was 0.3% and 0.3 ± 0.2%; in [15] (IV, 250 μg), 0.4% and 0.4 ± 0.1%; in [15] (oral, 750 μg) it was 0.1% and 0.1 ± 0.01%. Further, the “Urine (%) 24-48 hours” value is recorded as 0.1 ± 0.04% in [15] (IP, 750 μg); “<LOD” in data set [15] (IV, 250 μg); “<LOD” in data set [15] (oral, 750 μg). For the same compound, the bioavailability in data set [15] (oral, from unconjugated MIDD0301 excreted, 32% IV versus 55.1% oral) is no more than 77%. Also, in data set [16], the brain absorption entry was “very little”. For the same compound, the “central nervous system effects” value in [16] (high single or repeated dosing) is on record as “no observed central nervous system effects”.

As to `C#Cc1ccc2c(c1)C(c1ccccc1F)=N[C@H](C)c1c(C(=O)NC)ncn1-2` [MP-III-022], in data set [17], the metabolic stability entry is “stable”.

For the compound `C#Cc1ccc2c(c1)C(c1ccccc1F)=N[C@H](C)c1c(C(=O)OCC)ncn1-2` [SH-053-2’F-R-CH3], the metabolic stability entry in data set [17] is “metabolized fully within four hours”.

Take `Cc1c(O)cccc1C(=O)N[C@@H](CSc1ccccc1)[C@H](O)CN1C[C@H]2CCCC[C@H]2C[C@H]1C(=O)NC(C)(C)C` [nelfinavir, reference compound]: the “inhibition of CYP3A4 activity” value in [14] (100 μM) is reported as “completely inhibited”.
